The list is not random: actives were taken first. Their share in the collection is about 2.7%.
OXTR ag: human OXTR agonists, primary screen, fluorescence, CHO-OTR cells, Fluo-8 calcium. Fluo-8 calcium fluorescence; normalized: DMSO 0%, oxytocin 100%. activation, % at 3 µM. actives 0.32% (n = 320,000);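 active = activation above the mean of all tested compounds plus 3 SD, cutoff set per screening run, cut at about 20% in these data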;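 also: peak over basal fluorescence ratio from a 100 s FLIPR kinetic read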
CHO parental Ca: ATP-evoked calcium signal inhibitors, parental CHO, primary screen, counter-screen for OX1R antagonist project, cell-based, fluorescence, Fluo-8 calcium dye. parental CHO-K1, ATP-induced calcium, Fluo-8 fluorescence. inhibition, % at 5.6 µM. actives 0.63% (n = 330,000);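 active = inhibition above that plate's mean sample inhibition plus 3 SD, cut at about 26% in these data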;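 also: 0% = ATP-challenged DMSO wells and 100% = DMSO wells without ATP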
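Material – parental CHO cells · Reagent – ATP stimulus · Compound – single nominal dose of 5.6 µM per compound · Detection – Fluo-8 fluorescence · Read-out basis – percent inhibition of calcium signal · Controls – ATP-challenged DMSO wells low, unchallenged DMSO wells high · Repeats – no replicates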
V1R ag counter: agonists of human V1a receptor, primary screen, counter-screen for OXTR agonist project, fluorescence, CHO-V1R cells | activation, % at 3 µM | Vasopressin V1a receptor (Homo sapiens), P37288 | Fluo-8 calcium fluorescence, agonist mode; 0% DMSO, 100% 3 nM vasopressin | actives 0.25% (n = 320,000);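 active = activation above the mean activation of all tested compounds plus 3 SD, per screening run, cut at about 20% in these data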;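 also: signal is peak over basal fluorescence ratio across a 100 second FLIPR read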
OX1R antag-1: OX1R (HCRTR1) antagonists, primary screen, fluorescence, CHO/OX1R cells, Fluo-8 calcium, orexin A; AID 434989, 2010; inhibition, % at 5 µM; Fluo-8 calcium fluorescence; Orexin/Hypocretin receptor type 1 (Homo sapiens), O43613; actives 0.43% (n = 330,000);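 active = inhibition above its plate's threshold, mean inhibition of all tested compounds on the plate plus 3 SD, cut at about 37% in these data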;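 also: 0% = orexin A challenge wells and 100% = SB-334867-A antagonist wells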
Target sequence (O43613 whole entry, looked up): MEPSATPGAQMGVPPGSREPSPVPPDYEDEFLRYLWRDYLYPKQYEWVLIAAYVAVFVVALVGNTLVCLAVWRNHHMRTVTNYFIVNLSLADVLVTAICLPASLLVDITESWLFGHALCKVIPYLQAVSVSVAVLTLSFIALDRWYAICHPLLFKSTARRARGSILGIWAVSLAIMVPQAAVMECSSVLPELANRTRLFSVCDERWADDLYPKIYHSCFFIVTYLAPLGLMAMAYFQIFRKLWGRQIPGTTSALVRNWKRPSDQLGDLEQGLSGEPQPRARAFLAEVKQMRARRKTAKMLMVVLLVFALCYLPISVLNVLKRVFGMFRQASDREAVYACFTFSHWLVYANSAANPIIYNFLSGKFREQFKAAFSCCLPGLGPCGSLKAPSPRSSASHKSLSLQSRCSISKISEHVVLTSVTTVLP
OXTR potentiator: human OXTR potentiators, primary screen, fluorescence, CHO-OTR cells, Fluo-8 calcium; Fluo-8 calcium fluorescence, potentiator mode; 0% = oxytocin EC15, 100% = EC100; Oxytocin receptor (Homo sapiens), P30559; actives 0.061% (n = 320,000); activation, % at 3 µM;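 active = activation above that plate's cutoff, the mean activation of tested compounds plus 3 SD, cut at about 6.6% in these data, passing the limit was not always enough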;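 also: 100% uses oxytocin at 75 nM as the full agonist control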
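Assay system: CHO cell line stably expressing human OTR | Also added: Oxytocin at about EC15, sub-maximal agonist stimulus | Times: Compound 6 min at room temperature before oxytocin, 100 s read | Measured by: Fluo-8 intracellular calcium fluorescence, ex 470-495, em 515-575 nm | Controls: EC15 oxytocin alone as 0%, 75 nM oxytocin as 100%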
OX1R antag-2: antagonists of human orexin 1 receptor (OX1R). OX1R-expressing cells, FRET antagonist read-out. actives 1.8% (n = 330,000). Orexin/Hypocretin receptor type 1 (Homo sapiens), O43613. inhibition, % at 6.6 µM; in the data active = inhibition mostly above about 38%, no sharp cut-off; inactive = mostly below about 40%;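 also: 0% = agonist challenge alone and 100% = reference antagonist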
OX1R HTRF conf: OX1R (HCRTR1) antagonists, confirmation, cell-based, HTRF | shares compounds with OX1R antag-2 | AID 492964, 2010 | actives 49% (n = 1,800) | inhibition, % at 6.6 µM | OX1R-expressing cells, HTRF antagonist assay; in the data active = inhibition above about 55%;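 also: CHO cells expressing OX1R stimulated with orexin A at about EC80; 0% = agonist challenge alone and 100% = reference antagonist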
CHO-K1 HTRF cnt: signal inhibition in parental CHO-K1 cells, counter-screen for OX1R antagonist project, cell-based, HTRF; shares compounds with OX1R antag-2; HTRF counterscreen; inhibition, % at 6.6 µM; actives 48% (n = 1,800); AID 493232, 2011; in the data active = inhibition above about 17%;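 also: 0% = agonist challenge with vehicle and 100% = vehicle alone without agonist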
Starred values were filed as active, the others as inactive; · = no result shown.

SMILES | OXTR ag | CHO parental Ca | V1R ag counter | OX1R antag-1 | OXTR potentiator | OX1R antag-2 | OX1R HTRF conf | CHO-K1 HTRF cnt
COCCn1c(=N)c(C(=O)NCc2ccco2)cc2c(=O)n3cc(C)ccc3nc21 | 0 | -6 | 3 | -21 | -3 | 108* | 49 | 69*
CC(=O)c1sc(N/N=C/c2cccc(O)c2)nc1C | 1 | -9 | 0 | -21 | -5 | 30 | · | ·
O=C1c2cccc3cccc(c23)C(=O)N1c1ccncc1 | 1 | -15 | 3 | -12 | -5 | 111* | 54 | 67*
COc1ccccc1NCC(O)COc1ccc(C(C)(C)C)cc1 (configuration not stated) | -2 | -2 | -1 | -28 | -6 | -1 | · | ·
C/C(Cl)=C\Cn1c(NCCc2ccccc2)nc2c1c(=O)n(C)c(=O)n2C | -1 | 0 | 1 | -23 | -1 | 7 | · | ·
COc1ccc(C(C)(C)C)cc1NC(=O)c1ccccc1-n1cnnn1 | 0 | -26 | 1 | -32 | -2 | 8 | · | ·
C=CCNc1sc(C(=O)c2ccccc2)c(N)c1-c1nc2ccccc2s1 | 0 | -18 | 2 | -8 | -8 | 93* | 35 | 7
CCOC(=O)c1csc(-c2ccc([N+](=O)[O-])cc2)n1 | -2 | -5 | -1 | 0 | -22 | 104* | 40 | 44*
O=C(Nc1ncccn1)c1cc([N+](=O)[O-])cc([N+](=O)[O-])c1 | 1 | 4 | 1 | -2 | -8 | 107* | 58* | 72*
CCCSc1ccc([C@H]2N[C@@](CC(C)C)(C(=O)OC)[C@H]3C(=O)N(CC)C(=O)[C@@H]23)cc1 | -2 | -3 | -1 | -10 | -2 | 6 | · | ·
COc1cc(/C=C(\C#N)C(=O)c2ccc(O)c(O)c2)cc(I)c1O | 3 | -2 | 3 | 9 | -7 | 21 | · | ·
O=C(Cn1nc(C(=O)O)c2ccccc2c1=O)Nc1ccc(Br)cc1 | 4 | -7 | 5 | 20 | -10 | 30 | · | ·
C/C(=N\Nc1nnc2c3ccccc3n(C)c2n1)c1ccc(C)o1 | -1 | -13 | 1 | 0 | -9 | 93* | 96* | 17*
COc1cccc(-c2nnc(SCC(=O)Nc3ccc4c(c3)OCCO4)n2Cc2ccco2)c1 | -2 | -19 | -1 | 24 | -7 | 78* | 52 | 5
COc1cccc(/C=C2\Oc3ccc(O)cc3C2=O)c1O | 2 | -7 | 3 | 25 | -19 | 95* | 93* | 16
CC(Cl)C(=O)Nc1cc(C(F)(F)F)ccc1N1CCOCC1 (configuration not stated) | -1 | 0 | 0 | -22 | 4 | 94* | 16 | -4
COC(=O)[C@]1(Cc2ccccc2)N[C@H](CN(C)S(=O)(=O)c2ccc(C(C)(C)C)cc2)[C@@H]2C(=O)N(C)C(=O)[C@@H]21 | 0 | -18 | 0 | -25 | -2 | 4 | · | ·
COc1ccc(-n2nc([N+](=O)[O-])c(=NCCCN3CCCC3=O)n2O)cc1 | 0 | -5 | 0 | 0 | 4 | 154* | 51 | 88*
Nc1c(N=Nc2ccccc2F)c(=O)[nH]n1-c1ccccc1 | -1 | -9 | -2 | 22 | 0 | 86* | 67* | 12
CN1c2ccccc2C(O)=C(C(=S)Nc2ccc(F)c(Cl)c2)S1(=O)=O | 4 | -15 | 8 | -7 | -20 | 82* | 51 | 14
